Measurements as given in the EternaBench riboswitch data.

System: MS2 coat protein
Assay: apparent Kd, MS2 coat protein; higher = weaker binding; RNA-MaP array; tryptophan 2.4 mM where present
Method in brief: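 Stalled E. coli RNA polymerase transcribed each design on Illumina sequencing-chip clusters. The clusters were titrated with SNAP-549-labelled MS2 coat protein, starting at 0.7 or 1.5 nM and doubling up to 3 µM, first without ligand and then with constant ligand, in 100 mM Tris-HCl pH 7.5, 80 mM KCl, 4 mM MgCl2, BSA, DTT, yeast tRNA and Tween-20. Green signal was normalised to red-channel RNA signal and to the control-cluster median Fmax. The apparent Kd is the median of filtered binding-curve fits made for each cluster.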

[1] = designed as: ON switch for tryptophan, no ligand
[2] = ligand present: tryptophan, designed as: ON switch for tryptophan
[3] = designed as: OFF switch for tryptophan, no ligand
[4] = ligand present: tryptophan, designed as: OFF switch for tryptophan

Sequence | apparent Kd [1] | apparent Kd [2] | apparent Kd [3] | apparent Kd [4]
GGGUGGUAGGCGGCCGCCACUGAUUUUUAUUUAUAGAUGACAUGAGGAUCACCCAUGUUGAUAUGCAGGACCGGGCCUGUUGUUG | 0.0151 µM | 0.0132 µM | – | –
AGAUUCGACACGGCCGCCACUCGAGACGGAUUUCCGAGUGUCGAACAUGAGGAUCACCCAUGUCCGAGGACCGGGUGUUGAGUCU | – | – | 0.0322 µM | 0.401 µM
CCUAUCCAGUCGGCCGCCACUGACCAUUUGGAACAGUGGGUGAAAACAUGAGGAUCACCCAUGUACAGGACCGGGACUGUAUAGG | – | – | 0.0116 µM | 0.042 µM
AUCUAUAGAGCGGCCGCCACUGAAUACAUGAGGAUCACCCAUGUAAUGUUAAGGUGGUCCUAGCUCAGGACCGGGCUCUAUAGAU | – | – | 0.0365 µM | 0.0222 µM
CUACAUUUGUAGAAACCGGUCAACAAUAAUCGAGGACCGGUACGGCCGCCACUCGUAUAAUUUAUUACAUGAGGAUCACCCAUGU | 0.0137 µM | 0.0138 µM | – | –
CUAUAAGUACCGGUCCUCAGAUCCUCAUGACGAGGACCGGUACGGCCGCCACUCGAAACAUGAGGAUCACCCAUGUAAUAAUAUC | – | – | 0.0207 µM | 0.0186 µM
UUUGUAAUUGUCUGGUAGAUUUAUUUAUUUCGAGGACCGGUACGGCCGCCACUCGUUAAUUACAUGAGGAUCACCCAUGUUAGCU | – | – | 0.0134 µM | 0.0132 µM
CUGUGUCCUUCGGCCGCCACUACAUGAGGAUCACCCAUGUCGUUACGGCUCCCAAUGACGCUUUGUAGGACCGGGAAGGAGUAUG | – | – | 0.0103 µM | 0.0158 µM
CAAAAUUUAACGGCCGCCACUUACUCAUGAGGUAACAACAUGAGGAUCACCCAUGUUUGAGGAUCAAGGACCGGGUUAAAUUUUG | 0.0307 µM | 0.0182 µM | – | –
AAUGGCCGUACCGGAAGGGUGAUCCUCAAACGAGGACCGGUACGGCCGCCACUCGAUAACAUGAGGAUCACCCAUGUAAUAAUAA | – | – | 0.331 µM | 0.389 µM
GCUACAUGAGGAUCACCCAUGUAUGCGAGUCGAGGACCGGUACGGCCGCCACUCGCUUAACAUGAGGAUCACCCAUGUUACUCGC | 0.0646 µM | 0.0311 µM | – | –
CUUAUAUAUACGGCCGCCACUUACUCAUGAGGUAACAACAUGAGGAUCACCCAUGUUUGAGGAUCAAGGACCGGGUAUAUAUAAG | 0.0253 µM | 0.0182 µM | – | –
ACAUGACAACAUGAGGAUCACCCAUGUCAUCGAGGACCGGUACGGCCGCCACUCGGUCAAUAUGAUACUUGUCAUGAACAUGAGG | – | – | 0.0187 µM | 0.0235 µM
GCGCGGCGAGUGCGGCGUGUUCCGCUCCGUCGAGGACCGGUACGGCCGCCACUCGACAUGAGGAUCACCCAUGUCGCCGCGCGUC | – | – | 0.0121 µM | 0.0123 µM
AGAUGAGUCACGGCCGCCACUCUUAUCAGGAUCACCCAUGGUUAACAUGAGGAUCACCCAUGUCUGAGGACCGGGUGAUGAGCAU | – | – | 0.0216 µM | 0.0239 µM
AGAUUCGACACGGCCGCCACUCUACACGGAUUUCCGAGUGUCGAACAUGAGGAUCACCCAUGUGGGAGGACCGGGUGUUGAGUCU | – | – | 0.437 µM | 1.03 µM
AAAACAUGAGGAUCACCACAUGACAUGAGGCGAGGACCGGUACGGCCGCCACUCGACAUACAUGAGGAUCACCCAUGUUUGUUGU | – | – | 0.217 µM | 0.269 µM
ACAUGUUGGUGGUAUCUACGAAGGCGGAAACGAGGACCGGUACGGCCGCCACUCGGCGACAUGAGGAUCACCCAUGUGGUUAAGA | – | – | 0.072 µM | 0.0464 µM
AGUCUGGACUCGGCCGCCACUCGUGAUGCUUUGGCACAUGAGGAUCACCCAUGUGGUCGGCCUUAGAGGACCGGGAGUACCAGCU | 0.0564 µM | 0.0129 µM | – | –
GGGAGGGAGGCGGCCGCCACUGAUUUUCAUAUAUAUAUAACAUGAGGAUCACCCAUGUAGAUAUGCAGGACCGGGCCUUUUUUUU | 0.0205 µM | 0.0176 µM | – | –
AAUAACAUGAGGAUCACCCAUGUAAGUAAACGAGGACCGGUACGGCCGCCACUCGAAUAAAUAAAGUACCGGUAAGAUCCAUAGA | 0.0213 µM | 0.0239 µM | – | –
CAUGCCAGGGCGGCCGCCACUGUGGCUACGGUACAUGAGGAUCACCCAUGUUUGUGGUUGAUCUACAGGACCGGGCCCUAGCACG | 0.118 µM | 0.238 µM | – | –
ACAUUGCGCUCGGCCGCCACUGGCUUAUGAUUAUAAGCAUUAAUGAACAUGAGGAUCACCCAUGUCAGGACCGGGAGCGAACCAU | 0.014 µM | 0.0166 µM | – | –
AACUACUCGAGGUGAUCCUACGAGUGGCAACGAGGACCGGUACGGCCGCCACUCGAAUAAACAUGAGGAUCACCCAUGUACAAAU | 0.081 µM | 0.0837 µM | – | –
